Assay results reported in ChEMBL document CHEMBL1146375, “Synthetic studies on novel benzimidazolopeptides with antimicrobial, cytotoxic and anthelmintic potential” (2007).
Converted amounts (≈) assume the structure as drawn. Residues, ends and D or L forms follow the SMILES beside them. *: point of attachment. X1 = Cc1cc2nc(-c3ccc(O)c(C(=O)*)c3)[nH]c2cc1C

Tests used:
[1] = Growth inhibition of DLA cells at 7.81 ug/mL after 3 hrs; format: functional; details: Mus musculus
Procedure, shortened: (§1)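 DLA and EAC cells passaged intraperitoneally in albino mice, harvested after 15–20 days and adjusted to 1 × 10⁶ cells/mL. Dilutions in Dulbecco's medium (500–31.25, some down to 3.91 µg/mL; 5-FU reference) mixed 1:1 with cells and held 3 h at 37 °C. Trypan blue exclusion gave % growth inhibition; CTC50 by graphical extrapolation.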

Staphylococcus aureus [2] = assay: Antibacterial activity against Staphylococcus aureus NCIM 2079 after 18 hrs by tube dilution method; format: functional; details: NCIM 2079, 18 h
Procedure, shortened: (§2)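 Tube dilution MIC. Stock diluted in sterile broth to seven concentrations from 200 to 3.1 […]. Each tube inoculated with one loopful of test bacterium and incubated 18 h at 37 °C. MIC read from presence or absence of growth.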

[3] = Growth inhibition of EAC cells at 62.5 ug/mL after 3 hrs; format: functional; details: Mus musculus, Ehrlich; procedure, shortened: as §1
Bacillus subtilis [4] = assay: Antibacterial activity against Bacillus subtilis NCIM 2063 after 18 hrs by tube dilution method; format: functional; details: NCIM 2063, 18 h; procedure, shortened: as §2
Trichophyton benhamiae [5] = assay: Antifungal activity against Trichophyton mentagrophytes MUCC 665 after 48 hrs by tube dilution method; format: functional, Arthroderma benhamiae
Procedure, shortened: (§3)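 Tube dilution MIC as for bacteria (seven concentrations, 200–3.1 […]), with DMSO in place of DMF. Tubes inoculated with fungal culture and incubated 48 h at 37 °C. MIC read from presence or absence of growth.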

Candida albicans [6] = assay: Antifungal activity against Candida albicans MUCC 29 after 48 hrs by tube dilution method; format: functional; procedure, shortened: as §3
[7] = Anthelmintic activity against Megascoplex konkanensis ICARBC 211 assessed as mean paralyzing time; format: functional
Procedure, shortened: (§4)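 Earthworms exposed to test suspensions at 2 mg mL^-1 (0.2% w/v), made by triturating compound with Tween 80 (0.5%) and distilled water, then mechanically stirred 30 min. Mebendazole suspension prepared alike as reference. Paralysis and death times recorded; death confirmed by no movement in 50 °C water. Means from triplicate sets.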

Escherichia coli [8] = assay: Antibacterial activity against Escherichia coli NCIM 2065 after 18 hrs by tube dilution method; format: functional; details: NCIM 2065, 18 h
[9] = Growth inhibition of DLA cells at 62.5 ug/mL after 3 hrs; format: functional; details: Mus musculus; procedure, shortened: as §1
Eudrilus [10] = assay: Anthelmintic activity against Eudrilus sp. assessed as mean death time; format: functional
Procedure, shortened: (§5)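 Earthworms exposed to test suspensions at 2 mg mL−1, prepared by triturating compound with Tween 80 (0.5%) and distilled water, stirring 30 min, then diluting to 0.2% w/v. Mebendazole suspension was made the same way. Death was confirmed by moving worms into 50 °C warm water and looking for movement. Mean death time (min) taken from triplicate sets.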

Pseudomonas aeruginosa [11] = assay: Antibacterial activity against Pseudomonas aeruginosa NCIM 2034 after 18 hrs by tube dilution method; format: functional; details: NCIM 2034, 18 h; procedure, shortened: as §2
Microsporum audouinii [12] = assay: Antifungal activity against Microsporum audouinii MUCC 545 after 48 hrs by tube dilution method; format: functional; procedure, shortened: as §3
[13] = Growth inhibition of EAC cells at 7.81 ug/mL after 3 hrs; format: functional; details: Mus musculus, Ehrlich; procedure, shortened: as §1
[14] = Anthelmintic activity against Megascoplex konkanensis ICARBC 211 assessed as mean death time; format: functional; procedure, shortened: as §4
[15] = Growth inhibition of DLA cells after 3 hrs; format: functional; details: Mus musculus; procedure, shortened: as §1
[16] = Growth inhibition of DLA cells at 3.91 ug/mL after 3 hrs; format: functional; details: Mus musculus; procedure, shortened: as §1
Aspergillus niger = assay: Antifungal activity against Aspergillus niger MUCC 177 after 48 hrs by disc diffusion method; format: functional
Procedure, shortened: (§6)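 Agar well diffusion on plates inoculated with spore suspension in normal saline from cultures on Sabouraud's broth. Wells punched and loaded with test samples or griseofulvin at 10 mg mL^-1, with DMSO as negative control. Incubated 48 h at 37 °C.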

[17] = Growth inhibition of EAC cells at 31.25 ug/mL after 3 hrs; format: functional; details: Mus musculus, Ehrlich; procedure, shortened: as §1
Eudrilus [18] = assay: Anthelmintic activity against Eudrilus sp. assessed as mean paralyzing time; format: functional; procedure, shortened: as §4
Trichophyton benhamiae [19] = assay: Antifungal activity against Trichophyton mentagrophytes MUCC 665 after 48 hrs by disc diffusion method; format: functional, Arthroderma benhamiae; procedure, shortened: as §6
Candida albicans [20] = assay: Antifungal activity against Candida albicans MUCC 29 after 48 hrs by disc diffusion method; format: functional; procedure, shortened: as §6
[21] = Growth inhibition of EAC cells at 15.63 ug/mL after 3 hrs; format: functional; details: Mus musculus, Ehrlich; procedure, shortened: as §1
Pontoscolex corethrurus [22] = assay: Anthelmintic activity against Pontoscolex corethrurus ICARBC 408 assessed as mean death time; format: functional; procedure, shortened: as §5
Staphylococcus aureus [23] = assay: Antibacterial activity against Staphylococcus aureus NCIM 2079 after 18 hrs by disc diffusion method; format: functional
Procedure, shortened: (§7)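 Modified Kirby-Bauer disc diffusion. Plates inoculated with spore suspension (about 6 × 10⁴ spores mL^-1). Sterile 6 mm paper discs carried test samples at 10 mg mL^-1; ciprofloxacin disc as reference, DMF disc as negative control. Plates held 18 h at 37 °C. Inhibition zone diameters (mm) averaged over triplicate sets.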

Pontoscolex corethrurus [24] = assay: Anthelmintic activity against Pontoscolex corethrurus ICARBC 408 assessed as mean paralyzing time; format: functional; procedure, shortened: as §4
[25] = Growth inhibition of DLA cells at 31.25 ug/mL after 3 hrs; format: functional; details: Mus musculus; procedure, shortened: as §1
[26] = Growth inhibition of EAC cells at 3.91 ug/mL after 3 hrs; format: functional; details: Mus musculus, Ehrlich; procedure, shortened: as §1
Microsporum audouinii [27] = assay: Antifungal activity against Microsporum audouinii MUCC 545 after 48 hrs by disc diffusion method; format: functional; procedure, shortened: as §6
Escherichia coli [28] = assay: Antibacterial activity against Escherichia coli NCIM 2065 after 18 hrs by disc diffusion method; format: functional; procedure, shortened: as §7
Pseudomonas aeruginosa [29] = assay: Antibacterial activity against Pseudomonas aeruginosa NCIM 2034 after 18 hrs by disc diffusion method; format: functional; procedure, shortened: as §7
[30] = Growth inhibition of EAC cells after 3 hrs; format: functional; details: Mus musculus, Ehrlich; procedure, shortened: as §1
[31] = Growth inhibition of DLA cells at 15.63 ug/mL after 3 hrs; format: functional; details: Mus musculus; procedure, shortened: as §1
Bacillus subtilis [32] = assay: Antibacterial activity against Bacillus subtilis NCIM 2063 after 18 hrs by disc diffusion method; format: functional; procedure, shortened: as §7
[33] = Growth inhibition of EAC cells at 250 ug/mL after 3 hrs; format: functional; details: Mus musculus, Ehrlich; procedure, shortened: as §1
[34] = Growth inhibition of EAC cells at 500 ug/mL after 3 hrs; format: functional; details: Mus musculus, Ehrlich; procedure, shortened: as §1

`Cc1cc2nc(-c3ccc(O)c(C(=O)NCC(=O)N[C@@H](Cc4c[nH]c5ccccc45)C(=O)NCC(=O)N[C@@H](Cc4cnc[nH]4)C(=O)O)c3)[nH]c2cc1C` (X1-GWGH-OH) gave an inhibition at 7.81 µg/mL [1] of 60.5%, an MIC (Staphylococcus aureus [2]) of 12.5 µg/mL (≈ 17.4 µM) and an inhibition at 62.5 µg/mL [3] of 100%. It also gave an MIC (Bacillus subtilis [4]) of 6 µg/mL (≈ 8.34 µM), an MIC (Trichophyton benhamiae [5]) of 6 µg/mL (≈ 8.34 µM) and an MIC (Candida albicans [6]) of 6 µg/mL (≈ 8.34 µM). For the same compound, the TIME [7] was 0.155 h, the MIC (Escherichia coli [8]) was 12.5 µg/mL (≈ 17.4 µM) and the inhibition at 62.5 µg/mL [9] was 100%. The Time (Eudrilus [10]) was 19.83 min, the MIC (Pseudomonas aeruginosa [11]) was 6 µg/mL (≈ 8.34 µM) and the MIC (Microsporum audouinii [12]) was 6 µg/mL (≈ 8.34 µM). For the same compound, the inhibition at 7.81 µg/mL [13] was 46.4%, the TIME [14] was 0.289 h and the CC50 [15] was 6.15 µM. The inhibition at 3.91 µg/mL [16] was 44.7%, the “inhibition zone (IZ)” value (Aspergillus niger) was 16 mm and the inhibition at 31.25 µg/mL [17] was 92.8%. The Time (Eudrilus [18]) was 10.89 min, the “inhibition zone (IZ)” value (Trichophyton benhamiae [19]) was 16 mm and the “inhibition zone (IZ)” value (Candida albicans [20]) was 20 mm. The inhibition at 15.63 µg/mL [21] was 75%, the Time (Pontoscolex corethrurus [22]) was 24.52 min and the “inhibition zone (IZ)” value (Staphylococcus aureus [23]) was 10 mm. The Time (Pontoscolex corethrurus [24]) was 12.22 min, the inhibition at 31.25 µg/mL [25] was 100% and the inhibition at 3.91 µg/mL [26] was 10.7%. The “inhibition zone (IZ)” value (Microsporum audouinii [27]) was 11 mm, the “inhibition zone (IZ)” value (Escherichia coli [28]) was 18 mm and the “inhibition zone (IZ)” value (Pseudomonas aeruginosa [29]) was 24 mm. The CC50 [30] was 12 µM, the inhibition at 15.63 µg/mL [31] was 81.6% and the “inhibition zone (IZ)” value (Bacillus subtilis [32]) was 14 mm.

Compound `O=c1[nH]cc(F)c(=O)[nH]1` [FLUOROURACIL] has an inhibition at 7.81 µg/mL [1] of 65.8%, an inhibition at 62.5 µg/mL [9] of 100% and an inhibition at 7.81 µg/mL [13] of 32.1%. For the same compound, the CC50 [15] was 37.4 µM, the inhibition at 3.91 µg/mL [16] was 42.1% and the inhibition at 250 µg/mL [33] was 100%. It also gave an inhibition at 15.63 µg/mL [21] of 60.7%, an inhibition at 31.25 µg/mL [25] of 100% and an inhibition at 3.91 µg/mL [26] of 17.9%. It also gave an inhibition at 500 µg/mL [34] of 100%, a CC50 [30] of 90.5 µM and an inhibition at 15.63 µg/mL [31] of 73.7%.

`COC(=O)[C@H](Cc1cnc[nH]1)NC(=O)CNC(=O)[C@H](Cc1c[nH]c2ccccc12)NC(=O)CNC(=O)c1cc(-c2nc3cc(C)c(C)cc3[nH]2)ccc1O` (X1-GWGH-OMe) showed an inhibition at 7.81 µg/mL [1] of 44.7%, an MIC (Staphylococcus aureus [2]) of 12.5 µg/mL (≈ 17 µM) and an inhibition at 62.5 µg/mL [3] of 100%. The MIC (Bacillus subtilis [4]) was 6 µg/mL (≈ 8.18 µM), the MIC (Trichophyton benhamiae [5]) was 6 µg/mL (≈ 8.18 µM) and the MIC (Candida albicans [6]) was 6 µg/mL (≈ 8.18 µM). For the same compound, the TIME [7] was 0.157 h, the MIC (Escherichia coli [8]) was 12.5 µg/mL (≈ 17 µM) and the inhibition at 62.5 µg/mL [9] was 100%. For the same compound, the Time (Eudrilus [10]) was 20.94 min, the MIC (Pseudomonas aeruginosa [11]) was 6 µg/mL (≈ 8.18 µM) and the MIC (Microsporum audouinii [12]) was 6 µg/mL (≈ 8.18 µM). It also gave an inhibition at 7.81 µg/mL [13] of 35.7%, a TIME [14] of 0.291 h and a CC50 [15] of 15.3 µM. For the same compound, the inhibition at 3.91 µg/mL [16] was 26.3%, the “inhibition zone (IZ)” value (Aspergillus niger) was 15 mm and the inhibition at 31.25 µg/mL [17] was 71.4%. The Time (Eudrilus [18]) was 11.06 min, the “inhibition zone (IZ)” value (Trichophyton benhamiae [19]) was 15 mm and the “inhibition zone (IZ)” value (Candida albicans [20]) was 17 mm. For the same compound, the inhibition at 15.63 µg/mL [21] was 53.6%, the Time (Pontoscolex corethrurus [22]) was 26.21 min and the “inhibition zone (IZ)” value (Staphylococcus aureus [23]) was 9 mm. The Time (Pontoscolex corethrurus [24]) was 14.34 min, the inhibition at 31.25 µg/mL [25] was 86.8% and the inhibition at 3.91 µg/mL [26] was 7.14%. The “inhibition zone (IZ)” value (Microsporum audouinii [27]) was 10 mm, the “inhibition zone (IZ)” value (Escherichia coli [28]) was 17 mm and the “inhibition zone (IZ)” value (Pseudomonas aeruginosa [29]) was 23 mm. The CC50 [30] was 18.9 µM, the inhibition at 15.63 µg/mL [31] was 55.3% and the “inhibition zone (IZ)” value (Bacillus subtilis [32]) was 12 mm.
